The results in this text go back to ChEMBL document CHEMBL4014357, “Structure-Based Design and Synthesis of Potent and Selective Matrix Metalloproteinase 13 Inhibitors” (J Med Chem, 2017).

Assay [1] has as its target T1, 72 kDa type IV collagenase (Homo sapiens, UniProt P08253). Put plainly: Inhibition of recombinant human MMP2 expressed in mouse NSO cells at 200 nM using fTHP-15 as substrate preincubated for 30 mins followed by substrate addition measured immediately by fluorescence assay. In outline:
(§1)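 Each enzyme was activated per the supplier's protocol and diluted in EAB (50 mM Tris·HCl pH 7.5, 100 mM NaCl, 10 mM CaCl2, 0.05% Brij-35). Compound was tested at a single 200 nM and preincubated with enzyme for 30 min at 25 °C. Adding fTHP-15 started the reaction, with fluorescence read immediately. Inhibition was scored as percent substrate-to-product conversion after 30 min.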

Assay [2] addresses T2, Neutrophil collagenase (Homo sapiens, UniProt P22894). Put plainly: Inhibition of MMP8 (unknown origin) at 200 nM using fTHP-15 as substrate preincubated for 30 mins followed by substrate addition measured immediately by fluorescence assay. In outline: as §1
Assay [3] addresses T3, Collagenase 3 (Homo sapiens, UniProt P45452). Put plainly: Inhibition of full length recombinant human MMP13 expressed in mouse NSO cells using fTHP-15 as substrate preincubated for 30 mins followed by substrate addition measured immediately by fluorescence assay.
Assay [4] deals with Cathepsin D (Homo sapiens) (UniProt P07339). Put plainly: Inhibition of cathepsin-D (unknown origin) at 1 uM relative to control.
Assay [5] deals with Caspase-6 (Homo sapiens) (UniProt P55212). Put plainly: Inhibition of caspase6 (unknown origin) at 1 uM relative to control.
The target of assay [6] is Insulin-degrading enzyme (Homo sapiens) (UniProt P14735). Put plainly: Inhibition of IDE (unknown origin) at 1 uM relative to control.
The target in assay [7] is Caspase-3 (Homo sapiens) (UniProt P42574). Put plainly: Inhibition of caspase3 (unknown origin) at 1 uM relative to control.
Assay [8] has as its target Urokinase-type plasminogen activator (Homo sapiens) (UniProt P00749). Put plainly: Inhibition of uPA (unknown origin) at 1 uM relative to control.
The target in assay [9] is Cathepsin K (Homo sapiens) (UniProt P43235). Put plainly: Inhibition of cathepsin-K (unknown origin) at 1 uM relative to control.
The target of assay [10] is Caspase-2 (Homo sapiens) (UniProt P42575). Put plainly: Inhibition of caspase2 (unknown origin) at 1 uM relative to control.
Assay [11] has as its target Prothrombin (Homo sapiens) (UniProt P00734). Put plainly: Inhibition of thrombin (unknown origin) at 1 uM relative to control.
Assay [12] addresses Coagulation factor X (Homo sapiens) (UniProt P00742). Put plainly: Inhibition of factor10a (unknown origin) at 1 uM relative to control.
Assay [13] addresses Beta-secretase 1 (Homo sapiens) (UniProt P56817). Put plainly: Inhibition of BACE1 (unknown origin) at 1 uM relative to control.
Assay [14] concerns the target Matrilysin (Homo sapiens) (UniProt P09237). Put plainly: Inhibition of MMP7 (unknown origin) at 1 uM relative to control.
In assay [15] the target is Furin (Homo sapiens) (UniProt P09958). Put plainly: Inhibition of furin (unknown origin) at 1 uM relative to control.
The target in assay [16] is Caspase-1 (Homo sapiens) (UniProt P29466). Put plainly: Inhibition of caspase1 (unknown origin) at 1 uM relative to control.
Assay [17] addresses Caspase-5 (Homo sapiens) (UniProt P51878). Put plainly: Inhibition of caspase5 (unknown origin) at 1 uM relative to control.
Assay [18] concerns the target Disintegrin and metalloproteinase domain-containing protein 17 (Homo sapiens) (UniProt P78536). Put plainly: Inhibition of TACE (unknown origin) at 1 uM relative to control.
The target in assay [19] is Disintegrin and metalloproteinase domain-containing protein 10 (Homo sapiens) (UniProt O14672). Put plainly: Inhibition of ADAM10 (unknown origin) at 1 uM relative to control.
Assay [20] addresses Angiotensin-converting enzyme 2 (Homo sapiens) (UniProt Q9BYF1). Put plainly: Inhibition of ACE2 (unknown origin) at 1 uM relative to control.
Assay [21] deals with Caspase-7 (Homo sapiens) (UniProt P55210). Put plainly: Inhibition of caspase7 (unknown origin) at 1 uM relative to control.
Assay [22] has as its target Cathepsin S (Homo sapiens) (UniProt P25774). Put plainly: Inhibition of cathepsin-S (unknown origin) at 1 uM relative to control.
Assay [23] has as its target Neprilysin (Homo sapiens) (UniProt P08473). Put plainly: Inhibition of neprilysin (unknown origin) at 1 uM relative to control.
The target in assay [24] is Angiotensin-converting enzyme (Homo sapiens) (UniProt P12821). Put plainly: Inhibition of ACE (unknown origin) at 1 uM relative to control.
In assay [25] the target is Procathepsin L (Homo sapiens) (UniProt P07711). Put plainly: Inhibition of cathepsin-L (unknown origin) at 1 uM relative to control.
Assay [26] concerns the target T3, Collagenase 3. Put plainly: Inhibition of full length recombinant human MMP13 expressed in mouse NSO cells using varying levels of fTHP-15 as substrate preincubated for 30 mins followed by substrate addition measured immediately by Lineweaver-Burk plot analysis.
Assay [27] deals with Matrix metalloproteinase-14 (Homo sapiens, UniProt P50281). Put plainly: Inhibition of recombinant human MMP14 using fTHP-15 as substrate preincubated for 30 mins followed by substrate addition measured immediately by fluorescence assay.
The target of assay [28] is T2, Neutrophil collagenase. Put plainly: Inhibition of MMP8 (unknown origin) using fTHP-15 as substrate preincubated for 30 mins followed by substrate addition measured immediately by fluorescence assay.
Assay [29] deals with Matrix metalloproteinase-9 (Homo sapiens, UniProt P14780). Put plainly: Inhibition of MMP9 (unknown origin) using fTHP-15 as substrate preincubated for 30 mins followed by substrate addition measured immediately by fluorescence assay.
For assay [30], the target named is T1, 72 kDa type IV collagenase. Put plainly: Inhibition of recombinant human MMP2 expressed in mouse NSO cells using fTHP-15 as substrate preincubated for 30 mins followed by substrate addition measured immediately by fluorescence assay.

Active and inactive are the calls of the source. No cut-off for these calls is given here. Where only a bound is given, the exact number is not on record here.

Chain of Cathepsin K (Homo sapiens) (P43235 whole entry): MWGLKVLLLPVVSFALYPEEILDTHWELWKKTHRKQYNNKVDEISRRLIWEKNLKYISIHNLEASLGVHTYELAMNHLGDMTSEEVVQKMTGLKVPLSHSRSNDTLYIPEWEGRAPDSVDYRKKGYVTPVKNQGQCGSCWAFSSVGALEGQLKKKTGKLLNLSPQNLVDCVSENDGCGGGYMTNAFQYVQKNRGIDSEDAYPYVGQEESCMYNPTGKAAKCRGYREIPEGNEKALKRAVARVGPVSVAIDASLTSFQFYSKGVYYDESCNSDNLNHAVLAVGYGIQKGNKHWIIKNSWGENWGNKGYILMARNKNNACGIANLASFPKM
Chain of Beta-secretase 1 (Homo sapiens) (P56817 whole entry): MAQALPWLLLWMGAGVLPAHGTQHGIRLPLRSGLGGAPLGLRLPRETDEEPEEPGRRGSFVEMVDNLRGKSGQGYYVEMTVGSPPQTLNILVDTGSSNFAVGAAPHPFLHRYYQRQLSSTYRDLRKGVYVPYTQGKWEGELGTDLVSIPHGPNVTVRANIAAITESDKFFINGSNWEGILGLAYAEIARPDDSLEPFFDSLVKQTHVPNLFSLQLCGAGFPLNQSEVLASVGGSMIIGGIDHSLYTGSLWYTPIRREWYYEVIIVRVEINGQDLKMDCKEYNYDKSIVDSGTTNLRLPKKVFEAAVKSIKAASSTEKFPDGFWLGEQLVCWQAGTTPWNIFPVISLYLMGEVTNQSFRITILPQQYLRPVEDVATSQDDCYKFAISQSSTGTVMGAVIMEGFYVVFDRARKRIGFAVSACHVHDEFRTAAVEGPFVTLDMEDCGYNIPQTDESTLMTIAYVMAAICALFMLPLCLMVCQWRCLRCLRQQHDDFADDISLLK
Chain of Furin (Homo sapiens) (P09958 whole entry): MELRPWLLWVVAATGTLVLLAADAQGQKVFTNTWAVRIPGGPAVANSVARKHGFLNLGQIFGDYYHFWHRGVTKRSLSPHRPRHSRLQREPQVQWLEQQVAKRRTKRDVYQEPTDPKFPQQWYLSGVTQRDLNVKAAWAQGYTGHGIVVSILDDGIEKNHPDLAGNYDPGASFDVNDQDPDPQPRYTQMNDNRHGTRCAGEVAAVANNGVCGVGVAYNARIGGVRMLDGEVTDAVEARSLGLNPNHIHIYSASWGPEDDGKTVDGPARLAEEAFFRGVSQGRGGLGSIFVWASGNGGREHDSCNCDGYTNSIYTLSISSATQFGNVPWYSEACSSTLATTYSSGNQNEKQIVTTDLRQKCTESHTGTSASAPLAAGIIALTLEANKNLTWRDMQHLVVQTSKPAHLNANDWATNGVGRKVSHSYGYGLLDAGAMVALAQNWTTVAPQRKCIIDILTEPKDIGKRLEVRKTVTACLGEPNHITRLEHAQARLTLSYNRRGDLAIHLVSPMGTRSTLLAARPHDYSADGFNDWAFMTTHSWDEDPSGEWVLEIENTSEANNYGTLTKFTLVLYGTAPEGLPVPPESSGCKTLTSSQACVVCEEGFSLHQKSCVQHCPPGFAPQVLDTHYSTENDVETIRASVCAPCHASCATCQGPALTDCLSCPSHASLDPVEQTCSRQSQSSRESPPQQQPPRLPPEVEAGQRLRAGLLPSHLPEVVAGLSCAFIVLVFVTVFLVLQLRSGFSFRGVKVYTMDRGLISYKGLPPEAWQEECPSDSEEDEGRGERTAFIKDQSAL
Chain of Caspase-3 (Homo sapiens) (P42574 29-175 limits assumed): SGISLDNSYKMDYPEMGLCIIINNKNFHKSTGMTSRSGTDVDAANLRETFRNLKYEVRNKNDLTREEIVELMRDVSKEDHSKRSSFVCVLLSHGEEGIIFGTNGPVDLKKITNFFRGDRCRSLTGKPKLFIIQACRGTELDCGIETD
Chain of Caspase-3 (Homo sapiens) (P42574 176-277 limits assumed): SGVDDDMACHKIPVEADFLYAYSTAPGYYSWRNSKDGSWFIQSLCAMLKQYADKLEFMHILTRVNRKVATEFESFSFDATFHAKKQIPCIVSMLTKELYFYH
Chain of Angiotensin-converting enzyme (Homo sapiens) (P12821 whole entry): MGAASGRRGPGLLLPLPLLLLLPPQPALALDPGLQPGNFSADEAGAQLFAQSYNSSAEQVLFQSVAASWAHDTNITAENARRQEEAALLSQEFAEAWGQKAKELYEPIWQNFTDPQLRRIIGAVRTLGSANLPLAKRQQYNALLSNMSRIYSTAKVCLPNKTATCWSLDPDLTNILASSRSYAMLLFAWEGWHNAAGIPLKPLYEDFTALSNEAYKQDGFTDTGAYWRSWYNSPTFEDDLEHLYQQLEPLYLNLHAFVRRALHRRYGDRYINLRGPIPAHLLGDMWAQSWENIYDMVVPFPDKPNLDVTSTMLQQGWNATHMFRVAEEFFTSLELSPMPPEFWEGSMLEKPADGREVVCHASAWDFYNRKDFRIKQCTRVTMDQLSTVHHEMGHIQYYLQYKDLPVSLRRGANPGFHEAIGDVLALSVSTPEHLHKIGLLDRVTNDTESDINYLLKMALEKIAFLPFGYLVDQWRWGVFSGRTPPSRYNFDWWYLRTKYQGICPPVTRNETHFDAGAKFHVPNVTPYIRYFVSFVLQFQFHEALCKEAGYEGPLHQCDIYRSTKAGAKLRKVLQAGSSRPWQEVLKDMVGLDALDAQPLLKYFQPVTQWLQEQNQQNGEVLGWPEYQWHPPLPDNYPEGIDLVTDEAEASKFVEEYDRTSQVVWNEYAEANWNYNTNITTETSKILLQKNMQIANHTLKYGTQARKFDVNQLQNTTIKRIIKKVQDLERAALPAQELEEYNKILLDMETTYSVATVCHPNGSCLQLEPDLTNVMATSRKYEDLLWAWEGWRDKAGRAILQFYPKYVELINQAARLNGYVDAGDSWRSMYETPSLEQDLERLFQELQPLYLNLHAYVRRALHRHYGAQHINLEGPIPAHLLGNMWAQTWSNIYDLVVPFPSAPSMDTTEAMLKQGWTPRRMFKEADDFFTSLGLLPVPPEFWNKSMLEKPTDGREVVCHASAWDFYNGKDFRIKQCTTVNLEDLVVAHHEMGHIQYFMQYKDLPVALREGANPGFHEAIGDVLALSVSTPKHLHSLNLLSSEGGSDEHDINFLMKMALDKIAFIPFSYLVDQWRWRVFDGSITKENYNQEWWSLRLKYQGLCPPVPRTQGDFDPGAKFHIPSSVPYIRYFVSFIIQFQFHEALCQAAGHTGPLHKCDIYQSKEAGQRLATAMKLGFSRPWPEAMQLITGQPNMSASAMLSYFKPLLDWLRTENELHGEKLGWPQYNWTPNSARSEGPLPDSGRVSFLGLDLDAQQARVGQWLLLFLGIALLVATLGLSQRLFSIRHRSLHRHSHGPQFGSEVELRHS
Chain of Caspase-6 (Homo sapiens) (P55212 24-179 limits assumed): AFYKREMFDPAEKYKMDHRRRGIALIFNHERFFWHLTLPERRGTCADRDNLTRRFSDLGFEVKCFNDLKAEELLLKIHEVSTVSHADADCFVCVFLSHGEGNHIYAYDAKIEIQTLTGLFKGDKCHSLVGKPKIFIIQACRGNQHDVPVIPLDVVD
Chain of Caspase-6 (Homo sapiens) (P55212 194-293 limits assumed): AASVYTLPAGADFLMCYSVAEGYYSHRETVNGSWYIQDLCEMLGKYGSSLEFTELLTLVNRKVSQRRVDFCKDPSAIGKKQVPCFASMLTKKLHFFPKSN
Chain of Caspase-7 (Homo sapiens) (P55210 24-198 limits assumed): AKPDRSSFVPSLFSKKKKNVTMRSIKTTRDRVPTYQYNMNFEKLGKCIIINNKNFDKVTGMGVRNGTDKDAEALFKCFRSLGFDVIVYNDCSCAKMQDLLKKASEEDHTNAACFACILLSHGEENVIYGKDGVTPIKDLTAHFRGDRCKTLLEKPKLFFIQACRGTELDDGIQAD
Chain of Caspase-7 (Homo sapiens) (P55210 207-303 limits assumed): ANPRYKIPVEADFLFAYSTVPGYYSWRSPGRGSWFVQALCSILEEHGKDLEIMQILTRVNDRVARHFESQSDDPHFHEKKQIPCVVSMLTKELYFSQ
Chain of Caspase-2 (Homo sapiens) (P42575 170-325 limits assumed): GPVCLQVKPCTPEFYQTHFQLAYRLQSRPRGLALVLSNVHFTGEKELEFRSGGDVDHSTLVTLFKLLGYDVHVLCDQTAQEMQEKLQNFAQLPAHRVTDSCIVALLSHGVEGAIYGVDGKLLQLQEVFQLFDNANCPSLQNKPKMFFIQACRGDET
Chain of Caspase-2 (Homo sapiens) (P42575 334-452 limits assumed): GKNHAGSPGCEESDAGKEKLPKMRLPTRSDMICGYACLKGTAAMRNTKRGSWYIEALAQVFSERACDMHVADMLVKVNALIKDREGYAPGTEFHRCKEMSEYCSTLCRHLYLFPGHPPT
Chain of Cathepsin S (Homo sapiens) (P25774 115-331 limits assumed): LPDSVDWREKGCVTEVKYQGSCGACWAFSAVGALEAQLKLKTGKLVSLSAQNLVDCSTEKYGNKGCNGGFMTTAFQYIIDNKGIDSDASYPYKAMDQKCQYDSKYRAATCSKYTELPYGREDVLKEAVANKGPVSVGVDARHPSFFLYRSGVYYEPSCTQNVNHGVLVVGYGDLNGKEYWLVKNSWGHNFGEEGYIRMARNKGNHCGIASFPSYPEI
Chain of Caspase-5 (Homo sapiens) (P51878 137-327 limits assumed): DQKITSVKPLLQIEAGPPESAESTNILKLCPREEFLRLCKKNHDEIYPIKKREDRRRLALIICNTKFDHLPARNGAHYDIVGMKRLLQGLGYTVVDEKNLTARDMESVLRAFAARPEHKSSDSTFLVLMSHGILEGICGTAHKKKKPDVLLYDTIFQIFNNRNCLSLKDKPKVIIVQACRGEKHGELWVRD
Chain of Caspase-5 (Homo sapiens) (P51878 347-434 limits assumed): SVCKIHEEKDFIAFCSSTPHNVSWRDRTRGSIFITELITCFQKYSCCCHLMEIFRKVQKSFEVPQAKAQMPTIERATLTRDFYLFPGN
Chain of Matrilysin (Homo sapiens) (P09237 whole entry): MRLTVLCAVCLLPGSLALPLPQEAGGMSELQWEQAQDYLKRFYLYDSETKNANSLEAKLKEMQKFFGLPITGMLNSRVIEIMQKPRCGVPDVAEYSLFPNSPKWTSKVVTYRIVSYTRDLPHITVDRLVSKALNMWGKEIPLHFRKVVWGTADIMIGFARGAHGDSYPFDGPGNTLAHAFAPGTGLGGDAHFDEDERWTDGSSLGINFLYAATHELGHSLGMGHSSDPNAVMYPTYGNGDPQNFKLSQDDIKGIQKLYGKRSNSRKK

With `CNC(=O)[C@@H](NC(=O)c1ccc(-c2ccc(CSc3nc4c(c(=O)[nH]3)CCC4)cc2)o1)C(C)C`, the inhibition result in assay [1] and in assay [2] was “Active” each time. Moreover, the half-maximal inhibitory concentration (IC50) in assay [3] is 9.4 nM.

Regarding `CNC(=O)[C@H](NC(=O)c1ccc(-c2ccc(CSc3nc4c(c(=O)[nH]3)CCC4)cc2)o1)C(C)C`, the half-maximal inhibitory concentration (IC50) in assay [3] is 356 nM.

Turning to `NCCNS(=O)(=O)c1ccc(-c2ccc(CSc3nc4c(c(=O)[nH]3)CCC4)cc2)cc1`, the inhibition in assay [4] was found to be 3%; in [5], 0%; in assay [6] it was 0%; in assay [7] it was 0%; in [8] it was 3%; in assay [9], 0%. For the same compound, the inhibition is 0% in assay [10]; -3% in assay [11]; 3% in assay [12]; 1% in [13]; 7% in assay [14]; 0% in assay [15]. Also, the inhibition is 1% in assay [16]; 0% in [17]; 4% in assay [18]; 0% in [19]; 1% in [20]; 1% in [21]. For the same compound, the inhibition in assay [22] was determined as 12%; in [23], 3%; in assay [24] it was 7%; in [25] it was 9%.

For `CC(C)[C@@H](NS(=O)(=O)c1ccc(-c2ccc(CSc3nc4c(c(=O)[nH]3)CCC4)cc2)cc1)C(=O)O`, in [3], the IC50 is 7 nM.

`Cc1ccc(CSc2nc(O)c3c(n2)CCC3)cc1`: in [26], the inhibition constant (Ki) worked out at 800 nM.

On to `CNC(=O)[C@@H](NC(=O)c1ccc(-c2ccc(CSc3nc4c(c(=O)[nH]3)CCC4)c(F)c2)o1)C(C)C`, for which the inhibition in [4] amounted to 0%; in assay [5] it was 0%; in assay [6], 0%; in [7], 0%; in assay [8] it was 1%; in assay [9], 2%. The inhibition is 0% in [10]; -8% in assay [11]; 0% in assay [12]; 0% in [13]; 4% in assay [14]; 0% in assay [15]. Also, the inhibition is 0% in assay [16]; 0% in assay [17]; -3% in [18]; 0% in assay [19]; 0% in assay [20]; 8% in assay [21]. Moreover, the inhibition in [22] was 2%; in [23], -6%; in assay [24], 0%; in assay [25], 7%.

For the compound `O=c1[nH]c(SCc2ccc(-c3ccc(S(=O)(=O)NCCO)cc3)cc2)nc2c1CCC2`, the half-inhibitory concentration (IC50) in assay [27] is more than 10000 nM; in assay [28] it was more than 5000 nM; in assay [29], more than 10000 nM; in assay [30], more than 5000 nM.

Usually inhibition stands for the relative decrease from the control value, in per cent. The term IC50 denotes the point on the concentration scale where inhibition reaches its midpoint. In general, Ki refers to a measure of affinity in units of concentration, obtained from inhibition or displacement.
